{"source": "ChEMBL document CHEMBL2331323", "about": "“Design, synthesis and anticancer properties of 5-arylbenzoxepins as conformationally restricted isocombretastatin A-4 analogs” (Eur J Med Chem, 2013)", "key": {"MDA-MB-231 [1]": {"test_system": "MDA-MB-231", "test": "Growth inhibition of hormone-independent human MDA-MB-231 cells after 72 hrs by Victor microtiter plate fluorimeter analysis", "format": "functional", "conditions": "MDA-MB-231, 72 h"}, "[2]": {"test": "Inhibition of sheep brain tubulin polymerization assessed as decrease in rate of microtubule assembly by fluorimeter analysis", "parameters": "species or system Ovis aries", "method_in_brief": "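Sheep brain tubulin purified by two assembly–disassembly cycles, at about 2-3 mg/mL in 0.1 M MES, 0.5 mM MgCl₂, 1 mM EGTA, 1 mM GTP, pH 6.6. Assembly followed by DAPI fluorescence at 37 °C. IC50 is the concentration halving the maximum assembly rate versus no compound. Measured the same day as the isoCA-4 reference.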"}, "[3]": {"test": "Growth inhibition of human H1299 cells after 72 hrs by Victor microtiter plate fluorimeter analysis", "format": "functional", "conditions": "NCI-H1299, 72 h"}, "HCT-116 [4]": {"test_system": "HCT-116", "test": "Growth inhibition of human HCT116 cells after 72 hrs by Victor microtiter plate fluorimeter analysis", "format": "functional"}, "K562 [5]": {"test_system": "K562", "test": "Growth inhibition of human K562 cells after 72 hrs by Victor microtiter plate fluorimeter analysis", "format": "functional", "conditions": "K562, 72 h"}, "Ovis aries": {"organism": "Ovis aries", "test": "Ratio of compound IC50 to isoCA-4 IC50 for sheep brain tubulin polymerization by fluorimeter analysis"}, "NCI-H1299 [6]": {"test_system": "NCI-H1299", "test": "Induction of apoptosis in human H1299 cells assessed as increase in proteolytic activity of caspase 3/7 after 24 hrs by fluorimeter analysis", "format": "functional, cell-based", "method_in_brief": "(§1)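 Apo-ONE homogeneous caspase-3/7 kit. Cells seeded at 5 × 10⁴ per well and grown 24 h. Medium then replaced with compound at 1, 5 and 10 nM, or 0.1% DMSO as negative control, for 24 h. Caspase substrate and Apo-ONE buffer mix added, incubated 1 h, fluorescence read at 527 nm.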"}, "HCT-116 [7]": {"test_system": "HCT-116", "test": "Induction of apoptosis in human HCT116 cells assessed as increase in proteolytic activity of caspase 3/7 after 24 hrs by fluorimeter analysis", "format": "functional, cell-based", "method_in_brief": "as §1"}, "MDA-MB-231 [8]": {"test_system": "MDA-MB-231", "test": "Induction of cell cycle arrest in human MDA-MB-231 cells assessed as accumulation of cells in G2/M phase at 5 nM after 24 hrs by propidium iodide staining based flow cytometry", "format": "functional", "method_in_brief": "(§2)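 Exponentially growing cells exposed to compound at 5 nM, or DMSO, for 24 h. Cell-cycle distribution determined by flow cytometry after standard propidium iodide staining.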"}, "NCI-H1299 [9]": {"test_system": "NCI-H1299", "test": "Induction of cell cycle arrest in human H1299 cells assessed as accumulation of cells in G2/M phase at 5 nM after 24 hrs by propidium iodide staining based flow cytometry", "format": "functional", "method_in_brief": "as §2"}, "K562 [10]": {"test_system": "K562", "test": "Induction of cell cycle arrest in human K562 cells assessed as accumulation of cells in G2/M phase at 5 nM after 24 hrs by propidium iodide staining based flow cytometry", "format": "functional", "method_in_brief": "as §2"}, "HCT-116 [11]": {"test_system": "HCT-116", "test": "Induction of cell cycle arrest in human HCT116 cells assessed as accumulation of cells in G2/M phase at 5 nM after 24 hrs by propidium iodide staining based flow cytometry", "format": "functional", "method_in_brief": "as §2"}}, "note": "Active and inactive are the calls of the source. The calls are words filed in the database; no cut-off is given here.", "data": [{"compound": "C=C(c1ccc(OC)c(O)c1)c1cc(OC)c(OC)c(OC)c1", "values": [{"measurement": "GI50", "setting": "MDA-MB-231 [1]", "value": 0.004, "unit": "µM"}, {"measurement": "IC50", "setting": "[2]", "value": 1.5, "unit": "µM"}, {"measurement": "GI50", "setting": "[3]", "value": 0.003, "unit": "µM"}, {"measurement": "GI50", "setting": "HCT-116 [4]; HCT-116, 72 h", "value": 0.003, "unit": "µM"}, {"measurement": "GI50", "setting": "K562 [5]", "value": 0.005, "unit": "µM"}]}, {"compound": "COc1ccc2c(c1Br)OCCC=C2c1cc(OC)c(OC)c(OC)c1", "values": [{"measurement": "GI50", "setting": "HCT-116 [4]; HCT-116, 72 h", "value": 0.17, "unit": "µM"}]}, {"compound": "COc1ccc(/C=C\\c2cc(OC)c(OC)c(OC)c2)cc1O", "note": "[COMBRETASTATIN A4]", "values": [{"measurement": "GI50", "setting": "HCT-116 [4]; HCT-116, 72 h", "value": 0.002, "unit": "µM"}]}, {"compound": "COc1ccc2c(c1O)OCCC=C2c1cc(OC)c(OC)c(OC)c1", "values": [{"measurement": "Ratio IC50", "setting": "Ovis aries", "value": 2}, {"measurement": "Activity", "setting": "NCI-H1299 [6]", "value": "Dose-dependent effect"}, {"measurement": "Activity", "setting": "HCT-116 [7]", "value": "Dose-dependent effect"}, {"measurement": "Activity", "setting": "MDA-MB-231 [8]", "value": "Active"}, {"measurement": "Activity", "setting": "NCI-H1299 [9]", "value": "Active"}, {"measurement": "Activity", "setting": "K562 [10]", "value": "Active"}, {"measurement": "Activity", "setting": "HCT-116 [11]", "value": "Active"}, {"measurement": "GI50", "setting": "MDA-MB-231 [1]", "value": 0.003, "unit": "µM"}, {"measurement": "IC50", "setting": "[2]", "value": 3.8, "unit": "µM"}, {"measurement": "GI50", "setting": "[3]", "value": 0.0045, "unit": "µM"}, {"measurement": "GI50", "setting": "HCT-116 [4]; HCT-116, 72 h", "value": 0.0015, "unit": "µM"}, {"measurement": "GI50", "setting": "K562 [5]", "value": 0.008, "unit": "µM"}]}, {"compound": "COc1cc(OC)cc(C2=CCCOc3c2ccc(OC)c3O)c1", "values": [{"measurement": "Ratio IC50", "setting": "Ovis aries", "value": 2}, {"measurement": "GI50", "setting": "MDA-MB-231 [1]", "value": 0.028, "unit": "µM"}, {"measurement": "IC50", "setting": "[2]", "value": 3.2, "unit": "µM"}, {"measurement": "GI50", "setting": "[3]", "value": 0.032, "unit": "µM"}, {"measurement": "GI50", "setting": "HCT-116 [4]; HCT-116, 72 h", "value": 0.025, "unit": "µM"}, {"measurement": "GI50", "setting": "K562 [5]", "value": 0.03, "unit": "µM"}]}, {"compound": "COc1ccc2c(c1C#CCCO)OCCC=C2c1cc(OC)c(OC)c(OC)c1", "values": [{"measurement": "GI50", "setting": "HCT-116 [4]; HCT-116, 72 h", "value": 0.25, "unit": "µM"}]}, {"compound": "COc1ccc2c(c1N)OCCC=C2c1cc(OC)c(OC)c(OC)c1", "values": [{"measurement": "Ratio IC50", "setting": "Ovis aries", "value": 2}, {"measurement": "GI50", "setting": "MDA-MB-231 [1]", "value": 0.008, "unit": "µM"}, {"measurement": "IC50", "setting": "[2]", "value": 3.6, "unit": "µM"}, {"measurement": "GI50", "setting": "[3]", "value": 0.03, "unit": "µM"}, {"measurement": "GI50", "setting": "HCT-116 [4]; HCT-116, 72 h", "value": 0.022, "unit": "µM"}, {"measurement": "GI50", "setting": "K562 [5]", "value": 0.04, "unit": "µM"}]}, {"compound": "COc1ccc2c(c1)OCCC=C2c1cc(OC)c(OC)c(OC)c1", "values": [{"measurement": "Ratio IC50", "setting": "Ovis aries", "value": 2}, {"measurement": "GI50", "setting": "MDA-MB-231 [1]", "value": 0.25, "unit": "µM"}, {"measurement": "IC50", "setting": "[2]", "value": 3.9, "unit": "µM"}, {"measurement": "GI50", "setting": "[3]", "value": 0.18, "unit": "µM"}, {"measurement": "GI50", "setting": "HCT-116 [4]; HCT-116, 72 h", "value": 0.085, "unit": "µM"}, {"measurement": "GI50", "setting": "K562 [5]", "value": 0.1, "unit": "µM"}]}, {"compound": "COc1ccc2c(c1CCCCO)OCCCC2c1cc(OC)c(OC)c(OC)c1", "note": "(stereo not given)", "values": [{"measurement": "GI50", "setting": "HCT-116 [4]", "value": "inactive"}]}, {"compound": "COc1ccc2c(c1O)OCCCC2c1cc(OC)c(OC)c(OC)c1", "note": "(stereo not given)", "values": [{"measurement": "Ratio IC50", "setting": "Ovis aries", "value": 2}, {"measurement": "GI50", "setting": "MDA-MB-231 [1]", "value": 0.015, "unit": "µM"}, {"measurement": "IC50", "setting": "[2]", "value": 3.3, "unit": "µM"}, {"measurement": "GI50", "setting": "[3]", "value": 0.007, "unit": "µM"}, {"measurement": "GI50", "setting": "HCT-116 [4]; HCT-116, 72 h", "value": 0.02, "unit": "µM"}, {"measurement": "GI50", "setting": "K562 [5]", "value": 0.05, "unit": "µM"}]}]}
